Experimental findings from ChEMBL document CHEMBL3580604, “Flavonoids from Matteuccia struthiopteris and Their Anti-influenza Virus (H1N1) Activity” (J Nat Prod, 2015) are described below.

The structures appear in SMILES notation. The source made the active and inactive calls. No cut-off for these calls is given here.

Series [1] has as its target Neuraminidase (Influenza A virus) (UniProt B4URF0). Kind of series: Inhibition of Influenza A virus A/PR/8/34 (H1N1) neuraminidase activity measured in infected MDCK cells using MUNANA as substrate assessed as fluorescence intensity after 48 hrs. The conditions noted are these: Influenza A virus (A/Puerto Rico/8/1934(H1N1)). Format: cell-based. Put shortly:
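MDCK cells (2 × 10^4/well) infected with A/PR/8/34 at MOI 0.01, with samples (0.7–166 μM, DMEM with 1% DMSO) added at the same time. After 1 h at 37 °C the cells were washed and fresh sample-containing DMEM added for 48 h. Supernatant NA activity was read with MUNANA for 45 min at 37 °C (ex 355/em 485 nm). Triplicate runs; EC50 by linear extrapolation; ribavirin 0.8–200 μM control.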

A further series deals with MDCK. Kind of series: Cytotoxicity against MDCK cells assessed as cell viability after 72 hrs by MTT assay. Format: cell-based, Canis lupus familiaris. The conditions noted are these: dog. (In general: Tetrazolium assays rely on reduction of a dye to a coloured formazan, in cell work by metabolically active cells.)
Series [2] in a line: Selectivity index, ratio of cytotoxicity for MDCK cells to EC50 for Influenza A virus A/PR/8/34 (H1N1) neuraminidase activity. Format: toxicity, cell-based. The following applies: dog, read-out: Selectivity Index. Put shortly:
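SI calculated as CC50/EC50, with CC50 from the 72 h MDCK AlamarBlue assay and EC50 from the MUNANA neuraminidase assay on supernatants of PR8-infected MDCK cells at 48 h.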

Neuraminidase (Influenza A virus), sequence (B4URF0 as listed by the source): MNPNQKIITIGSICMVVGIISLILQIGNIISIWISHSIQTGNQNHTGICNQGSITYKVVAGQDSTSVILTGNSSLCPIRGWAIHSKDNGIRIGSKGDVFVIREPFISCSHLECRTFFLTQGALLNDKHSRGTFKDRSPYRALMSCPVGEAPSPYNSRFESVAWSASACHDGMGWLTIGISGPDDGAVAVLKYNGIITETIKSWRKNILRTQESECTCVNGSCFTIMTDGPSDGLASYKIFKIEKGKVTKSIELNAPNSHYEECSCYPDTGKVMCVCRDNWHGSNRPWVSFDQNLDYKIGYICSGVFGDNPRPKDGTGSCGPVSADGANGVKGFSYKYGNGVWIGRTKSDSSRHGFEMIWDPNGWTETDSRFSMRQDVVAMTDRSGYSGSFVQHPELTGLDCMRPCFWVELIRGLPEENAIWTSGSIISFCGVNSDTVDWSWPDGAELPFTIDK

For the compound `CC(=O)O[C@@H]1[C@@H](O)[C@@H](O[C@@H]2O[C@H](CO)[C@@H](O)[C@H](O)[C@H]2O)[C@H](Oc2c(-c3ccc(O)cc3)oc3cc(O[C@@H]4O[C@@H](C)[C@H](O)[C@@H](O)[C@H]4O)cc(O)c3c2=O)O[C@H]1C`, the inhibition entry in series [1] is “inactive”. For the same compound, in the series with MDCK, the Activity result is given as “Non-toxic”.
Taken in the same sequence, the figures for `COC(=O)C(C)OC(O[C@H]1[C@H](Oc2c(-c3ccc(O)cc3)oc3cc(O[C@@H]4O[C@@H](C)[C@H](O)[C@@H](O)[C@H]4O)cc(O)c3c2=O)O[C@@H](C)[C@H](O)[C@H]1O)C(O)C(=O)OC` (stereo partly drawn) were “inactive” and “Non-toxic”.
The like results for `C[C@@H]1O[C@@H](Oc2cc(O)c3c(=O)c(O[C@@H]4O[C@@H](C)[C@H](O)[C@@H](O)[C@H]4O[C@@H]4O[C@@H](C)[C@H](O)[C@@H](O)[C@H]4O)c(-c4ccc(O)cc4)oc3c2)[C@H](O)[C@H](O)[C@H]1O` were, in that order, “inactive” and “Non-toxic”.
Take `COc1c(O)cc([C@@H]2CC(=O)c3c(O)c(C)c(O[C@@H]4O[C@H](CO)[C@@H](O)[C@H](O)[C@H]4O)c(C)c3O2)cc1O`: the selectivity ratio in series [2] came out at 34.4. Besides, in the series on MDCK, the Activity result is given as “Non-toxic”.
With `CC(=O)O[C@@H]1[C@@H](O)[C@@H](O[C@@H]2O[C@H](CO)[C@@H](O)[C@@H](O)[C@H]2O)[C@H](Oc2c(-c3ccc(O)cc3)oc3cc(O[C@@H]4O[C@@H](C)[C@H](O)[C@@H](O)[C@H]4O)cc(O)c3c2=O)O[C@H]1C`, the inhibition result in series [1] was “inactive”. Also, the Activity entry in the series on MDCK was “Non-toxic”.
Taken in the same sequence, the figures for `COC(=O)C1(O)CC(C)OC1O[C@H]1[C@H](Oc2c(-c3ccc(O)cc3)oc3cc(O[C@@H]4O[C@@H](C)[C@H](O)[C@@H](O)[C@H]4O)cc(O)c3c2=O)O[C@@H](C)[C@H](O)[C@H]1O` (stereo partly drawn) were “inactive” and “Non-toxic”.
Regarding `O=c1c(O[C@@H]2O[C@H](CO)[C@@H](O)[C@H](O)[C@H]2O)c(-c2ccc(O)cc2)oc2cc(O)cc(O)c12` [ASTRAGALIN], the selectivity ratio in series [2] was 12.4. For the same compound, the Activity result in the series with MDCK is recorded as “Non-toxic”.
Taken in the same sequence, the figures for `COc1c(O)cc(C2CC(=O)c3c(O)c(C)c(O)c(C)c3O2)cc1O` (stereo not drawn) were 3.1 and “Non-toxic”.
As for `C[C@@H]1O[C@@H](Oc2cc(O)c3c(=O)c(O[C@@H]4O[C@@H](C)[C@H](O)[C@@H](O)[C@H]4O[C@@H]4O[C@H](CO)[C@@H](O)[C@@H](O)[C@H]4O)c(-c4ccc(O)cc4)oc3c2)[C@H](O)[C@H](O)[C@H]1O`, the inhibition entry in series [1] was “inactive”. In addition, in the series with MDCK, the Activity entry was “Non-toxic”.
